These results are taken from ChEMBL document CHEMBL4304816, “A Novel Biphenyl-based Chemotype of Retinoid X Receptor Ligands Enables Subtype and Heterodimer Preferences” (ACS Med Chem Lett, 2019).

Converted amounts (≈) assume the structure as drawn. The source made the active and inactive calls. No cut-off for these calls is given here.

Data set [1] can be described thus: Agonist activity at full-length human RXR/LXR expressed in HEK293T cells at 0.3 uM after 14 to 16 hrs in presence of 1 uM T0901317 by dual-glo luciferase reporter gene assay relative to T0901317. Particulars: HEK-293T, read-out: Activity. The data set is classed as cell-based. In short, it runs like this: (§1)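 Synergy format: the test compound was co-applied with the partner-receptor reference agonist at 1 μM, either T0901317 (RXR:LXR) or rosiglitazone (RXR:PPARγ). Relative synergistic activation was derived from three independent experiments, each in duplicate; mean reported.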

The nature of data set [2]: Agonist activity at full-length human RXR/LXR expressed in HEK293T cells at 0.3 uM after 14 to 16 hrs by dual-glo luciferase reporter gene assay relative to untreated control. Particulars: HEK-293T, read-out: Activity. The format is cell-based. In short, it runs like this:
(§2)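 RXR:LXR or RXR:PPARγ heterodimer reporter assay with test compound alone. Activation expressed relative to 0.1% DMSO vehicle. Three independent experiments, each in duplicate; mean reported.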

Data set [3] is filed under the species Homo sapiens. Nature of the data set: Agonist activity at full-length human PPARgamma/RXR expressed in HEK293T cells at 0.3 uM after 14 to 16 hrs by dual-glo luciferase reporter gene assay relative to untreated control. The format is cell-based. In short, it runs like this: (§3)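 RXR:PPARγ heterodimer reporter assay in HEK293T cells with test compound alone. Mean relative activation is taken versus 0.1% DMSO, from three independent experiments each run in duplicate.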

The nature of data set [4]: Solubility of compound at 3 mg after 24 hrs by HPLC analysis. The data set is classed as physicochemical.
The species named for data set [5] is Homo sapiens. Description: Agonist activity at full-length human PPARgamma/RXR expressed in HEK293T cells at 0.3 uM after 14 to 16 hrs in presence of 1 uM rosiglitazone by dual-glo luciferase reporter gene assay relative to rosiglitazone. The format is cell-based. In short, it runs like this:
(§4)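 RXR:PPARγ heterodimer reporter assay run with reference PPARγ agonist rosiglitazone (1 μM) co-applied. Read-out is mean relative synergistic activation, from three independent experiments each run in duplicate.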

Data set [6] is filed under the species Homo sapiens. Description: Agonist activity at full-length human RXR/PPARgamma expressed in HEK293T cells at 1 uM after 14 to 16 hrs by dual-glo luciferase reporter gene assay relative to untreated control. The format is cell-based. In short, it runs like this: as §2
The nature of data set [7]: Agonist activity at full-length human RXR/LXR expressed in HEK293T cells at 20 uM after 14 to 16 hrs by dual-glo luciferase reporter gene assay relative to untreated control. The format is cell-based. Particulars: HEK-293T, read-out: Activity. A digest of the protocol: as §2
Data set [8] concerns the target T1, Retinoic acid receptor RXR-alpha (Homo sapiens, UniProt P19793).
T1 sequence (P19793 whole entry): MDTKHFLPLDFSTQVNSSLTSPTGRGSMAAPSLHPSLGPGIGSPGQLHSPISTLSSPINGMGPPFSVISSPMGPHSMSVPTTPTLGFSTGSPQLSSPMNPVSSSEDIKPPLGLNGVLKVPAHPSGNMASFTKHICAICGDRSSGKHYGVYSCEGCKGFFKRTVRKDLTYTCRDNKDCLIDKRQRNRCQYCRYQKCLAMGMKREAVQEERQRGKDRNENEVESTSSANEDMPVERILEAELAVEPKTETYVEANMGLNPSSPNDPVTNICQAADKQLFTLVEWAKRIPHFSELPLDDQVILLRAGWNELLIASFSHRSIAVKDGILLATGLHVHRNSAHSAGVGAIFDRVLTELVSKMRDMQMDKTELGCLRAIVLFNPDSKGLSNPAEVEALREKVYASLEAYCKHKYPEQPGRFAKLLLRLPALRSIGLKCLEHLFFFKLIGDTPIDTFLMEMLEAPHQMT
Description: Agonist activity at Gal4-LBD fused RXRalpha (unknown origin) expressed in HEK293T cells after 14 to 16 hrs by dual-Glo luciferase assay. The format is cell-based. A digest of the protocol: (§5)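 Gal4-hybrid RXRα/β/γ reporter gene assays in HEK293T cells. Fold activation is the maximal fold activation versus 0.1% DMSO.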

For data set [9], the target named is T2, Retinoic acid receptor RXR-beta (Homo sapiens, UniProt P28702).
T2 sequence (P28702 whole entry): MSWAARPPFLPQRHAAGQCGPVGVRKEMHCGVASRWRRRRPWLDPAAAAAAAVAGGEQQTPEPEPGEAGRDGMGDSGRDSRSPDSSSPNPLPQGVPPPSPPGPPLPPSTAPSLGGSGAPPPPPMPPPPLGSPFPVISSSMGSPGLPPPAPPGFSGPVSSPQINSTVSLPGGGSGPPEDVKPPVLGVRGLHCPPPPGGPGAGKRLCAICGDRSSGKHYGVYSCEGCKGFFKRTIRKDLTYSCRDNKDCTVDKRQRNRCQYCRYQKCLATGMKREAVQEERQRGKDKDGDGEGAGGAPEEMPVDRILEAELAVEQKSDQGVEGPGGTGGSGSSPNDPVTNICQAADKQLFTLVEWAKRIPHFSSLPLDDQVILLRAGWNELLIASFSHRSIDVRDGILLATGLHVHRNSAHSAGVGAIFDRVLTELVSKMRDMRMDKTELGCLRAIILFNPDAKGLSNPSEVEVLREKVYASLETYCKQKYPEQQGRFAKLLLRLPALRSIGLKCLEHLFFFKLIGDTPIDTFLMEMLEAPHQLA
Nature of the data set: Agonist activity at Gal4-LBD fused RXRbeta (unknown origin) expressed in HEK293T cells after 14 to 16 hrs by dual-Glo luciferase assay. The format is cell-based. In short, it runs like this: as §5

Data set [10] in a line: Agonist activity at full-length human RXR/LXR expressed in HEK293T cells at 20 uM after 14 to 16 hrs in presence of 1 uM T0901317 by dual-glo luciferase reporter gene assay relative to T0901317. The data set is classed as cell-based. Particulars: HEK-293T, read-out: Activity. In short, it runs like this: as §1
Data set [11] is filed under the species Homo sapiens. Nature of the data set: Agonist activity at full-length human PPARgamma/RXR expressed in HEK293T cells at 20 uM after 14 to 16 hrs by dual-glo luciferase reporter gene assay relative to untreated control. The format is cell-based. A digest of the protocol: as §3
The target of data set [12] is T3, Retinoic acid receptor RXR-gamma (Homo sapiens) (UniProt P48443).
T3 sequence (whole entry): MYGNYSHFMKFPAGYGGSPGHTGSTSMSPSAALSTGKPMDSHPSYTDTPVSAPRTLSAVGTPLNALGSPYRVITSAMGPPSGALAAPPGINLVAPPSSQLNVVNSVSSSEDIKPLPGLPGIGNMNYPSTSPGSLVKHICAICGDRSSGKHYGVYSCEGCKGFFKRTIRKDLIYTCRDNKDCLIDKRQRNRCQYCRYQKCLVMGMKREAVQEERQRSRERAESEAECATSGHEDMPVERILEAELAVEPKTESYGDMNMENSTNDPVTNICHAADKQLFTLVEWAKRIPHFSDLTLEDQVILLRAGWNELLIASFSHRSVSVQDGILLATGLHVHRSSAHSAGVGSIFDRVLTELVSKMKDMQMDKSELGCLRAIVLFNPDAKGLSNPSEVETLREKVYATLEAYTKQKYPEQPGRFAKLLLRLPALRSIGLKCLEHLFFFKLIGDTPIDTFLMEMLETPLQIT
Nature of the data set: Agonist activity at Gal4-LBD fused RXRgamma (unknown origin) expressed in HEK293T cells at 30 uM after 14 to 16 hrs by dual-Glo luciferase assay. The data set is classed as cell-based.

The species entered for data set [13] is Homo sapiens. Nature of the data set: Agonist activity at full-length human PPARgamma/RXR expressed in HEK293T cells at 20 uM after 14 to 16 hrs in presence of 1 uM rosiglitazone by dual-glo luciferase reporter gene assay relative to rosiglitazone. The format is cell-based. In short, it runs like this: as §4
Data set [14] deals with T4, Retinoic acid receptor RXR-beta (Homo sapiens) (UniProt P28702).
T4 sequence (whole entry): T2 sequence (P28702 whole entry)
Nature of the data set: Agonist activity at Gal4-LBD fused RXRbeta (unknown origin) expressed in HEK293T cells at 0.1 to 3 uM after 14 to 16 hrs in presence of RXR antagonist HX531 by dual-Glo luciferase reporter gene assay. The data set is classed as cell-based.

The target of data set [15] is T5, Retinoic acid receptor RXR-gamma (Homo sapiens, UniProt P48443).
T5 sequence (P48443 whole entry): T3 sequence (whole entry)
Nature of the data set: Agonist activity at Gal4-LBD fused RXRgamma (unknown origin) expressed in HEK293T cells after 14 to 16 hrs by dual-Glo luciferase assay. The format is cell-based. A digest of the protocol:
as §5

In data set [16] the target is T6, Retinoic acid receptor RXR-alpha (Homo sapiens) (UniProt P19793).
T6 sequence (whole entry): T1 sequence (P19793 whole entry)
Description: Agonist activity at Gal4-LBD fused RXRalpha (unknown origin) expressed in HEK293T cells at 0.1 to 3 uM after 14 to 16 hrs in presence of RXR antagonist HX531 by dual-Glo luciferase reporter gene assay. The data set is classed as cell-based.

For data set [17], the species on record is Homo sapiens. Description: Agonist activity at full-length human PPARgamma/RXR expressed in HEK293T cells at 5 uM after 14 to 16 hrs by dual-glo luciferase reporter gene assay relative to untreated control. The format is cell-based. In short, it runs like this: as §2
Data set [18] can be described thus: Agonist activity at full-length human RXR/LXR expressed in HEK293T cells at 5 uM after 14 to 16 hrs in presence of 1 uM T0901317 by dual-glo luciferase reporter gene assay relative to T0901317. The data set is classed as cell-based. Particulars: HEK-293T, read-out: Activity. In short, it runs like this: as §1
The species entered for data set [19] is Homo sapiens. Nature of the data set: Agonist activity at full-length human PPARgamma/RXR expressed in HEK293T cells at 5 uM after 14 to 16 hrs in presence of 1 uM rosiglitazone by dual-glo luciferase reporter gene assay relative to rosiglitazone. The data set is classed as cell-based. A digest of the protocol:
as §1

Data set [20] deals with T3, Retinoic acid receptor RXR-gamma (Homo sapiens). Description: Agonist activity at Gal4-LBD fused RXRgamma (unknown origin) expressed in HEK293T cells at 0.1 to 3 uM after 14 to 16 hrs in presence of RXR antagonist HX531 by dual-Glo luciferase reporter gene assay. The format is cell-based.
Data set [21] can be described thus: Agonist activity at full-length human RXR/LXR expressed in HEK293T cells at 5 uM after 14 to 16 hrs by dual-glo luciferase reporter gene assay relative to untreated control. The data set is classed as cell-based. Particulars: HEK-293T, read-out: Activity. A digest of the protocol: as §2

With `C=C(c1ccc(C(=O)O)cc1)c1cc2c(cc1C)C(C)(C)CCC2(C)C` [BEXAROTENE], the activity at 0.3 µM came to 665% in data set [1] and 200% in [2]. Besides, the figures for the Activity in the data set filed under Homo sapiens [3] and in the data set listed under Homo sapiens [5] were 330% and 423%, respectively. Also, the concentration in solution in data set [4] (solubility at 24 h) was 0.3 µg/mL (≈ 0.861 µM).
In the data set listed under Homo sapiens [6], `CN(CCOc1ccc(CC2SC(=O)NC2=O)cc1)c1ccccn1` (stereo not drawn) showed an Activity of 224%.
For the compound `Cc1cc(-c2cc(C(F)(F)F)cc(C(F)(F)F)c2)ccc1C(=O)O`, the activity at 20 µM in data set [7] and in data set [10] was 71% throughout. The EC50 in data set [8] is 9.1 µM; in data set [9] it was 8.9 µM. In addition, the results for the Activity in the data set filed under Homo sapiens [11] and in the data set listed under Homo sapiens [13] were 84% and 46%, respectively. Moreover, the Activity entry in data set [12] is “inactive”.
For the compound `CC(C)(C)c1cc(-c2ccc(CC(=O)O)cc2)cc(C(C)(C)C)c1`, the Activity result in data set [14], in [16] and in data set [20] was “inactive” in each case. Further, the EC50 stood at 3.3 µM in [15], 0.47 µM in [8] and 0.8 µM in data set [9]. In addition, the results for the Activity in the data set listed under Homo sapiens [17] and in the data set listed under Homo sapiens [19] were 173% and 108%, respectively. In addition, the activity at 5 µM is 82% in data set [18] and 89% in data set [21].
